# From ChEMBL document CHEMBL4038267, “Antiproliferative Activity of Natural Taiwaniaquinoids and Related Compounds” (J Nat Prod, 2017)
# Experiments:
# Type in all cases: functional, cell-based
# T84 = test: Antiproliferative activity against human T84 cells after 3 days by sulforhodamine B assay; conditions: T84, 72 h
# Outline: (§1)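 Cells from a university core cell-culture facility, grown in DMEM with 10% heat-inactivated FBS, penicillin-streptomycin and 2 mM L-glutamine at 37 °C, 5% CO2, 90% humidity. Seeded at 1 × 10^4 cells/cm2 in quadruplicate, treated after 24 h with increasing concentrations. Fixed in cold 10% TCA, stained with 0.4% sulforhodamine in 1% HOAc, solubilized in 10 mM Tris pH 10.5, OD 492 nm. IC50 by linear interpolation of semilog curves; mean ± SEM, four determinations.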
# MCF7 = test: Antiproliferative activity against human MCF7 cells after 3 days by sulforhodamine B assay; conditions: MCF7, 72 h; outline: as §1
# A549 = test: Antiproliferative activity against human A549 cells after 3 days by sulforhodamine B assay; conditions: A549, 72 h; outline: as §1
SMILES,IC50 (T84) [µM],IC50 (MCF7) [µM],IC50 (A549) [µM]
CC(C)C1=C(Br)C(=O)C2=C(C=C3C(C)(C)CCC[C@@]32C)C1=O,6.2,3.2,22.1
C=C1C2=C(C(=O)C(Br)=C(C(C)C)C2=O)[C@@]2(C)CCCC(C)(C)C12O (some centres undefined),5.2,1,1.5
C=C1C2=C(C(=O)C(Br)=C(C(C)C)C2=O)[C@@]2(C)CCCC(C)(C)[C@H]12,9.6,1.3,
CC(C)C1=C(Br)C(=O)C2=C(C[C@H]3C(C)(C)CCC[C@]23C)C1=O,3.2,2.2,11.8
COC(=O)[C@]1(C)CCC[C@]2(C)C3=C(C(=O)C(C(C)C)=C(Br)C3=O)[C@H](COC(C)=O)[C@@H]12,2.9,2.4,2.4
CC(C)C1=CC(=O)C2=C(C1=O)[C@H](CO)[C@H]1C(C)(C)CCC[C@]21C,18,15.7,12.5
COC(=O)[C@]1(C)CCC[C@]2(C)C3=C(C(=O)C(C(C)C)=C(OC)C3=O)[C@H](C=O)[C@@H]12,12.8,11.4,12.1
CC(=O)OC[C@H]1c2c(O)c(C(C)C)cc(O)c2[C@@]2(C)CCCC(C)(C)[C@H]12,25,36.1,19.4
C=C1[C@H]2C(C)(C)CCC[C@]2(C)C2(O)C(=O)C(OC)=C(C(C)C)C(=O)C12O (some centres undefined),36.3,36.4,27.2
C=C1C2=C(C(=O)C(OC)=C(C(C)C)C2=O)[C@@]2(C)CCCC(C)(C)C12O (some centres undefined),24.9,12.6,23.8
CC(=O)OC[C@H]1C2=C(C(=O)C(Br)=C(C(C)C)C2=O)[C@@]2(C)CCC[C@@](C)(COC(C)=O)[C@H]12,1.6,1.8,1.1
CC(C)C1=CC(=O)C2=C(C[C@H]3C(C)(C)CCC[C@]23C)C1=O,6,16.1,30.3
CC(C)C1=C(O)C(=O)[C@]23O[C@@]2(C1=O)[C@H](CO)[C@H]1C(C)(C)CCC[C@@]13C,17.1,17.1,19.2
CC(C)C1=C(Br)C(=O)C2=C(C1=O)[C@H](CO)[C@H]1C(C)(C)CCC[C@]21C,6.7,2.1,12.2
COC1=C(C(C)C)C(=O)C2=C(C1=O)[C@@]1(C)CCCC(C)(C)[C@@H]1[C@H]2C=O [TAIWANIAQUINONE],11.9,15.4,10.1
COC(=O)[C@]1(C)CCC[C@]2(C)C3=C(C(=O)C(C(C)C)=C(OC)C3=O)[C@H](CO)[C@@H]12,31.4,10,22.9
C=C1C2=C(C(=O)C(OC)=C(C(C)C)C2=O)[C@@]2(C)CCC[C@@](C)(C(=O)OC)[C@H]12,15.7,17,19.7
CC(C)C1=C(O)C(=O)C2=C(C1=O)[C@H](C=O)[C@H]1C(C)(C)CCC[C@]21C [TAIWANIQUINONE A],30.9,28.6,25.1
COC(=O)[C@]1(C)CCC[C@]2(C)C3=C(C(=O)C(C(C)C)=C(O)C3=O)[C@H](CO)[C@@H]12,23.2,32.1,8.6
CC(=O)OC[C@H]1C2=C(C(=O)C=C(C(C)C)C2=O)[C@@]2(C)CCCC(C)(C)[C@H]12,28.8,13.6,21.1
CC(C)C1=C(O)C(=O)C2=C(C1=O)[C@H](CO)[C@H]1C(C)(C)CCC[C@]21C,35.3,39.9,43.6
C=C1C2=C(C(=O)C(OC)=C(C(C)C)C2=O)[C@@]2(C)CCCC(C)(C)[C@H]12,32.3,12.4,30.9
CC(C)C1=CC(=O)C2=C(C=C3C(C)(C)CCC[C@@]32C)C1=O,8.6,7.1,15
CC(=O)OC[C@H]1C2=C(C(=O)C(Br)=C(C(C)C)C2=O)[C@@]2(C)CCCC(C)(C)[C@H]12,29.5,4,29.7
COC1=C(C(C)C)C(=O)C2=C(C1=O)[C@@]1(C)CCCC(C)(C)[C@@H]1C2 [TAIWANIAQUINONE G],14.1,16.8,30.5
